Measurements from different studies.
Lines come from different studies, so protocols differ.
Target: Serine/threonine-protein kinase/endoribonuclease IRE1 (ERN1, Homo sapiens, UniProt O75460)

assay | conditions | remaining binding | Structure (SMILES)
binding, competition with immobilised ligand | 1 µM | 52% | O=C(NCCCN1CCOCC1)c1ccc(Nc2nccc(-c3cc4ccccc4s3)n2)cc1
cell-free assay, competition with immobilised ligand | 1 µM | 88% | O=C(O)[C@@H]1[C@@H](Cn2nnc3ccccc3c2=O)CC[C@H]1C(=O)c1ccc(OCCC2CCOCC2)cc1
cell-free assay, competition with immobilised ligand | 5 µM | 93% | COc1ncc2cc3ccccc3nc2c1C#N
cell-free assay, competition with immobilised ligand | 1 µM | 91% | CCC(=O)N[C@H]1CC[C@@H](C(=O)N(C)c2ccc(-c3nc4ccccc4o3)cc2)C1
binding | 1 µM | 83% | F[C@@H]1CCN(c2nccc(-c3cnn4ncccc34)n2)C1
binding, competition with immobilised ligand | 1 µM | 86% | O=C(Nc1c[nH]nc1C(=O)NC1CCNCC1)c1cc(F)cc(F)c1
binding, competition with immobilised ligand | 0.1 µM | 72% | C[C@@H](c1ccc(-n2cnc3c(N)ncnc32)cc1)N1CCc2nn(C)c(Cc3ccccc3)c2C1=O
cell-free assay, competition with immobilised ligand | 0.1 µM | 100% | CS(=O)(=O)N1CCCC(NC(=O)[C@H](CCC2CCCCC2)NC(=O)c2ccc(CNc3ncnc4c3nnn4-c3ccccc3)cc2)C1 (stereo partly drawn)
binding | 1 µM | 100% | CN(c1nccc(-c2cnn3ncccc23)n1)C1CC1
binding, competition with immobilised ligand | 1 µM | 97% | CNC(=O)[C@@H]1CC[C@@H](n2c(-c3ccc4cnccc4c3)nc3ccc(C(=O)NCc4cccc(C(N)=O)c4)cc32)C1
binding | 1 µM | 100% | N[C@@H]1CCN(c2nccc(-c3cnn4ncccc34)n2)C1
cell-free assay, competition with immobilised ligand | 1 µM | 65% | O=C(NCc1ncc(C(F)(F)F)cc1Cl)c1ccc2c(c1)C1(CCS(=O)(=O)CC1)[C@@H](C1CC1)N2S(=O)(=O)c1ccc(F)cc1
binding, competition with immobilised ligand | 1 µM | 41% | O=C(c1ccc(Nc2nccc(-c3cc4ccccc4s3)n2)cc1)N1CCC(N2CCCC2)CC1
binding | 1 µM | 100% | C[C@@H]1CCN(c2nccc(-c3cnn4ncccc34)n2)C1
binding, competition with immobilised ligand | 1 µM | 73% | COc1cnc(Nc2cccc(S(N)(=O)=O)c2)nc1N1CCN(c2ccccc2)CC1
binding, competition with immobilised ligand | 1 µM | 27% | O=C(NCCCN1CCOCC1)c1ccc(Nc2ncc(Cl)c(-c3ccc(Cl)s3)n2)cc1
binding | 1 µM | 100% | Cc1cnn2ncc(-c3ccnc(N(C)C)n3)c2c1
cell-free assay, competition with immobilised ligand | 1 µM | 100% | CNCc1ccccc1-c1csc([C@@H](C)Nc2nc(C)nc3cc(OC)c(OC)cc23)c1
binding | 1 µM | 100% | CN(C)c1nccc(-c2cnn3ncccc23)n1
cell-free assay, competition with immobilised ligand | 1 µM | 99.2% | Cc1cc(NC(=O)c2cccc(S(F)(F)(F)(F)F)c2)cc(-n2ccn3nc(-c4cccnc4)cc23)c1
binding, competition with immobilised ligand | 1 µM | 100% | Nc1ncc2c(n1)-c1c([nH]c3ccc(C#CC4CC4)cc13)CCCC2
